Activity calls are given as the source filed them.

The target in data set [1] is T1, 5-hydroxytryptamine receptor 2A (Homo sapiens, UniProt P28223). The experiment in a line: Displacement of [3H]DOI from human recombinant 5HT2A receptor expressed in HEK293 cells by scintillation counting. The following applies: in the assay text read “[125I]DOI” for “[3H]DOI”. The format is cell-based. In short, it runs like this:
(§1)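 Crude membranes (5-25 μg protein) from HEK293 cells stably expressing human 5-HT2A or 5-HT2C. Radioligand [125I]DOI at 0.5 nM final; 10 μM cold DOI defines nonspecific binding. Buffer 20 mM HEPES pH 7.4, 10 mM MgCl2; 1 h at room temperature. Eight concentrations (1 pM–10 μM), each in triplicate. Vacuum filtration on GF/C, Tris wash, scintillation counting; pKi.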
Background: In a radioligand displacement assay an active substance lowers the binding of a labelled ligand.

Data set [2] deals with 5-hydroxytryptamine receptor 2A (Rattus norvegicus, UniProt P14842). Description: Displacement of [125I]DOI from rat recombinant 5HT2A receptor by scintillation counting.
Data set [3] is described as follows: Cmax in Wistar rat at 1.5 mg/kg, po. Conditions: in vivo. The arrangement: dose 1.5 mg/kg, route oral. The data set is classed as ADME, organism-based. The essentials: (§2)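 Male Wistar rats, fasted overnight, single oral dose in 80% Tween-80/20% water. Jugular vein blood sampled serially over 24 h ([…]); sodium-heparin plasma stored at -70 °C, quantified by HPLC/MS/MS (LLOQ 1 ng/mL, ULOQ 2000 ng/mL). n = 2-3 animals; noncompartmental analysis; values as mean ± SD.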

The nature of data set [4]: Tmax in Wistar rat at 1.5 mg/kg, po. The format is ADME, organism-based. Also noted: dose 1.5 mg/kg, route oral. Conditions: in vivo. The essentials:
as §2

Data set [5] can be described thus: AUC (0 to infinity) in Wistar rat at 1.5 mg/kg, po. The following applies: plasma. Also noted: time infinity, dose 1.5 mg/kg, route oral. The format is ADME, organism-based. The essentials: as §2
Data set [6] has as its system Rattus norvegicus. The experiment in a line: Effect on behavioral activity in Wistar rat assessed as increase in non-rapid eye movement delta power at 1.4 mg/kg, po after 2 hrs. The arrangement: dose 1.4 mg/kg. The format is functional, organism-based. The essentials:
(§3)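 Male Wistar rats (300 ± 25 g) implanted for continuous EEG/EMG recording, 1 week recovery. Repeated-measures design: each rat received each treatment, including 80% Tween-80 vehicle, in random order by oral gavage. Non-REM sleep parameters scored hourly after dosing; at least five rats per compound.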

The test system of data set [7] is Rattus norvegicus. Description: Effect on behavioral activity in po dosed Sprague-Dawley rat assessed as reversal of DOI-induced inhibition of rearing behavior. The format is functional. The essentials: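 Adult male Sprague-Dawley rats dosed orally with compound 45 min before DOI (0.3 mg/kg), which lowers rearing. Fifteen minutes later, rearing recorded in photocell-monitored locomotor activity cages. A dose-response curve for reversal of DOI-induced rearing decrease yields an ED50.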

Data set [8] in a line: Half life in Wistar rat at 1.5 mg/kg, po. The following applies: in vivo. The arrangement: dose 1.5 mg/kg, route oral. The format is ADME, organism-based. In short, it runs like this: as §2
The target in data set [9] is T2, 5-hydroxytryptamine receptor 2C (Homo sapiens, UniProt P28335).
T2 sequence (P28335 whole entry): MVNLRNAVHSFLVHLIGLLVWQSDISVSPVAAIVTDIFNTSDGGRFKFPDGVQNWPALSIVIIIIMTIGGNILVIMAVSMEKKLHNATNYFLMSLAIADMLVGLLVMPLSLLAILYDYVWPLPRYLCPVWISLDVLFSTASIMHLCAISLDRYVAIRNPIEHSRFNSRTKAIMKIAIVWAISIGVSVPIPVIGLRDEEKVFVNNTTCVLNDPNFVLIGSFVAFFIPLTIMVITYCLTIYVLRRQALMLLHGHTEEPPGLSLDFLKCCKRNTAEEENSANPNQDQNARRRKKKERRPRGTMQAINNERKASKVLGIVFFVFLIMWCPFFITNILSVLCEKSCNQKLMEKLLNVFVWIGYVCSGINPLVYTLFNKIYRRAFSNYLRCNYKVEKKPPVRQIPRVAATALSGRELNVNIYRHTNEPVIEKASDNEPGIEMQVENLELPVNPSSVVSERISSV
Description: Displacement of [3H]DOI from human recombinant 5HT2C receptor expressed in HEK293 cells by scintillation counting. The following applies: in the assay text read “[125I]DOI” for “[3H]DOI”. The data set is classed as cell-based. In short, it runs like this:
as §1

Data set [10] has as its target T1, 5-hydroxytryptamine receptor 2A. The experiment in a line: Activity at human 5HT2A receptor expressed in HEK293 cells assessed as [3H]inositol phosphate production by scintillation counting. The data set is classed as functional, cell-based. In short, it runs like this:
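HEK-293 cells transiently transfected with a mutated, constitutively active h5-HT2A receptor, labeled 18 h with […] [3H]myoinositol in serum- and myoinositol-free DMEM. Then 3 h at 37 °C in HBSS with LiCl (10 mM final), pargyline and compound. Lysis with ice-cold 0.1 M formic acid; total [3H]IP separated on AG1-X8 resin and counted by scintillation. Inverse-agonist pIC50.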

The test system of data set [11] is Rattus norvegicus. The experiment in a line: Effect on behavioral activity in Wistar rat assessed as increase in non-rapid eye movement bout length at 1 mg/kg, po after 2 hrs. Also noted: dose 1 mg/kg. The format is functional, organism-based. The essentials: as §3
Data set [12] concerns Rattus norvegicus. The experiment in a line: Effect on behavioral activity in Wistar rat assessed as increase in non-rapid eye movement delta power at 1 mg/kg, po after 2 hrs. The data set is classed as functional, organism-based. The arrangement: dose 1 mg/kg. The essentials: as §3
A short description of data set [13]: Cmax in Wistar rat at 1.0 mg/kg, po. Conditions: in vivo. Also noted: dose 1 mg/kg, route oral. The data set is classed as ADME, organism-based. The essentials:
as §2

A short description of data set [14]: AUC (0 to infinity) in Wistar rat at 1.0 mg/kg, po. The data set is classed as ADME, organism-based. Also noted: time infinity, dose 1 mg/kg, route oral. The following applies: plasma. The essentials:
as §2

Data set [15] can be described thus: Half life in Wistar rat at 1.0 mg/kg, po. The data set is classed as ADME, organism-based. The arrangement: dose 1 mg/kg, route oral. The following applies: in vivo. The essentials:
as §2

The nature of data set [16]: Tmax in Wistar rat at 1.0 mg/kg, po. The format is ADME, organism-based. Also noted: dose 1 mg/kg, route oral. The following applies: in vivo. The essentials:
as §2

T1 sequence (P28223 whole entry): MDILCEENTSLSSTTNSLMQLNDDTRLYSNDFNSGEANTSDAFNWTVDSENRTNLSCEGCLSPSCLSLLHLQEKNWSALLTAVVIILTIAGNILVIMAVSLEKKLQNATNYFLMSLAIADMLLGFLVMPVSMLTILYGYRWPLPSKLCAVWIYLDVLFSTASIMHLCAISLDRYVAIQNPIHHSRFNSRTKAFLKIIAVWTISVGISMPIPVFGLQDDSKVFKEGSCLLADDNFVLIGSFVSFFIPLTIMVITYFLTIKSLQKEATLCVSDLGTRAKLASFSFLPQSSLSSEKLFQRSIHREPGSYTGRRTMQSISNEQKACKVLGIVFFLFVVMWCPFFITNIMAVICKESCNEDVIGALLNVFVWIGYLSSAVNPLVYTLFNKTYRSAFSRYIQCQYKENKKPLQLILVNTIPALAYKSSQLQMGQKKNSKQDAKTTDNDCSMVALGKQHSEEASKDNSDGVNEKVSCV
5-hydroxytryptamine receptor 2A (Rattus norvegicus, UniProt P14842), sequence (P14842 whole entry): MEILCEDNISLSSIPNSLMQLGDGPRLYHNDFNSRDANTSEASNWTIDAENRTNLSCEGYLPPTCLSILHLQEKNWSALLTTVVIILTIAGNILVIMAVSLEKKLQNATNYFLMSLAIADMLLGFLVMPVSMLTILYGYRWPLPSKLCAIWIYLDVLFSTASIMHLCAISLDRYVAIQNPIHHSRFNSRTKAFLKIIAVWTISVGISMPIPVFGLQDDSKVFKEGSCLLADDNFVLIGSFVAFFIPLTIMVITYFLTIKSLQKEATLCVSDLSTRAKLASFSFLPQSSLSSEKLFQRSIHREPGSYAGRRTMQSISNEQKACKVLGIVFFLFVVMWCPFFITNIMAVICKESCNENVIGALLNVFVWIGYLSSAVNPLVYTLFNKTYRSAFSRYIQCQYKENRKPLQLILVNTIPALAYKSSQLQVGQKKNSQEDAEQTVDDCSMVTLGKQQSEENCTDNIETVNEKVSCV

Turning to `COc1ccc(NC(=O)Nc2ccc(Cl)cc2)cc1-c1c(Cl)cnn1C`, the Ki is 0.158 nM in [1], 2 nM in [2] and 10 nM in [9]. Further, the Cmax in data set [3] turned out to be 41 ng/mL. The Tmax in [4] is 6 h. Also, the AUC(0-inf) in [5] was 478 ng·h/mL. For the same compound, the result with Rattus norvegicus [6] was Active. Further, the ED50 in the data set with Rattus norvegicus [7] was 0.7 mg/kg. The half-life in data set [8] was 5 h. Further, in [10] (read-out: pIC50 (converted)), the IC50 is 0.501 nM.

As for `COc1ccc(NC(=O)Nc2ccc(Cl)cc2)cc1-c1c(Br)cnn1C`, the Ki is 0.501 nM in data set [1] and 10 nM in [9]. Besides, the outcome in the data set on Rattus norvegicus [11] and with Rattus norvegicus [12] was Active. This compound yielded a Cmax in data set [13] of 45 ng/mL. Besides, the ED50 with Rattus norvegicus [7] was 0.5 mg/kg. The compound further returned an AUC(0-inf) in data set [14] of 281 ng·h/mL. The compound further showed a half-life in data set [15] of 3 h. In addition, the time of peak concentration (Tmax) in data set [16] worked out at 3 h. Also, the figures for the IC50 in [10] and in data set [10] (read-out: pIC50 (converted)) were 0.7 nM and 0.794 nM, respectively.

The Ki is a measure of affinity in units of concentration, obtained from inhibition or displacement. One may read the Cmax as the highest concentration seen after dosing. The term Tmax denotes the time at which the peak concentration occurs. Usually AUC(0-inf) stands for the area under the concentration-time curve extrapolated to infinity. Low values mean low exposure, high ones high exposure. Usually ED50 stands for the dose at which the effect has come halfway, by size or by number of responders. One may read the half-life as the time needed for the level to fall by half in the phase considered. Read a high half-life as slow loss.

Source of the values: ChEMBL document CHEMBL1157565, “Discovery of 1-[3-(4-bromo-2-methyl-2h-pyrazol-3-yl)-4-methoxyphenyl]-3-(2,4-difluorophenyl)urea (nelotanserin) and related 5-hydroxytryptamine2A inverse agonists for the treatment of insomnia” (J Med Chem, 2010).
